In ChEMBL document CHEMBL4390650, “Design, synthesis and biological evaluation of 2-(phenoxymethyl)-5-phenyl-1,3,4-oxadiazole derivatives as anti-breast cancer agents” (Eur J Med Chem, 2019) one finds IC50, Activity and inhibition data, which are given here for 16 molecules.

Broadly, the IC50 is the concentration needed to halve the response being measured. The inhibition is how much of the control response was suppressed. High values mean strong suppression, low ones little suppression.

Calls of active or inactive are those of the source. The calls are words filed in the database; no cut-off is given here. Where only a bound is given, the exact number is not on record here.

Assay [1] has as its system MCF7. Briefly: Cytotoxicity against human MCF7 cells assessed as reduction in cell viability incubated for 48 hrs by MTT assay. It counts as functional, cell-based. The conditions noted are these: for IC50: MCF7, 48 h. The essentials:
(§1)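 Cells came from NCCS Pune and were grown in DMEM with 10% FBS at 37°C, 5% CO2, then trypsinized at 70-80% confluence. About 5,000 cells/well were seeded and allowed 24 h to recover. Compounds in DMSO, up to 100 μM, were added for 48 h against DMSO-only controls. The medium was then changed and MTT (5 mg/ml stock) added for 4 h. Formazan was dissolved in DMSO and read at 560 nm. Values are mean ± SD of three independent experiments in triplicate.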
For orientation: Tetrazolium assays rely on reduction of a dye to a coloured formazan, in cell work by metabolically active cells.

Assay [2] concerns MDA-MB-453. Briefly: Cytotoxicity against human MDA-MB-453 cells assessed as reduction in cell viability incubated for 48 hrs by MTT assay. It counts as functional, cell-based. The conditions noted are these: for IC50: MDA-MB-453, 48 h. In short, it runs like this: as §1
Assay [3] deals with MCF-10A. Briefly: Cytotoxicity against human MCF10A cells assessed as reduction in cell viability incubated for 48 hrs by MTT assay. It counts as cell-based. The essentials: as §1
The test system of assay [4] is MDA-MB-453. The assay can be described thus: Induction of apoptosis in human MDA-MB-453 cells at 10 uM incubated for 48 hrs by acridine orange and ethidium bromide staining based inverted fluorescent microscopy. The class given is functional, cell-based. In short, it runs like this: (§2)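 MDA-MB-453 cells were seeded at 5×10⁵/well and incubated overnight at 37°C, 5% CO2, then treated for 48 h. They were stained 5 min with a 1:1 acridine orange/ethidium bromide mix (each dye 100 μg/ml) and imaged immediately under an inverted fluorescence microscope. Scoring: live cells green, late apoptotic orange, necrotic red.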

Assay [5] concerns MDA-MB-453. Briefly: Induction of necrosis in human MDA-MB-453 cells at 10 uM incubated for 48 hrs by acridine orange and ethidium bromide staining based inverted fluorescent microscopy. It counts as functional, cell-based. In short, it runs like this:
as §2

The subject of assay [6] is MDA-MB-453. Briefly: Induction of morphological changes in human MDA-MB-453 cell assessed as induction of cell membrane blebbing at 10 uM incubated for 48 hrs by acridine orange and ethidium bromide staining based inverted fluorescent microscopy. It counts as functional. In short, it runs like this: as §2
The test system of assay [7] is MDA-MB-453. Briefly: Induction of morphological changes in human MDA-MB-453 cell assessed as induction of protrusion elongation at 10 uM incubated for 48 hrs by acridine orange and ethidium bromide staining based inverted fluorescent microscopy. The class given is functional. The essentials: as §2
Assay [8] relates to MDA-MB-453. Briefly: Induction of morphological changes in human MDA-MB-453 cell assessed as induction of chromatin condensation at 10 uM incubated for 48 hrs by acridine orange and ethidium bromide staining based inverted fluorescent microscopy. The class given is functional. In short, it runs like this: as §2
Assay [9] deals with MDA-MB-453. The assay can be described thus: Induction of apoptosis in human MDA-MB-453 cells assessed as increase in SMAD7 protein expression at 10 uM incubated for 48 hrs by Western blot analysis. It counts as functional, cell-based. The essentials: (§3)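 Western blot of treated MDA-MB-453 cells, with GAPDH as loading control.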
In general terms: In western blotting, separated proteins are transferred to a membrane and probed.

Assay [10] concerns MDA-MB-453. The assay can be described thus: Induction of apoptosis in human MDA-MB-453 cells assessed as increase in p53 protein expression incubated for 48 hrs by Western blot analysis. It counts as functional, cell-based. The essentials: as §3
Assay [11] concerns the target DNA (cytosine-5)-methyltransferase 1 (Homo sapiens) (UniProt P26358). The assay can be described thus: Inhibition of DNMT1 (unknown origin) at 100 uM using cytosine-rich DNA substrate by ELISA relative to untreated control. The essentials:
(§4)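 DNMT activity was measured with a commercial DNA methyltransferase activity/inhibition screening kit, following the manufacturer's instructions.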
In general terms: In an ELISA, binding on a coated surface is turned into a signal by an enzyme label.

For assay [12], the target named is DNA (cytosine-5)-methyltransferase 3B (Homo sapiens) (UniProt Q9UBC3). Briefly: Inhibition of DNMT3B (unknown origin) at 100 uM using cytosine-rich DNA substrate by ELISA relative to untreated control. In short, it runs like this:
as §4

Sequence of DNA (cytosine-5)-methyltransferase 1 (Homo sapiens) (P26358 whole entry): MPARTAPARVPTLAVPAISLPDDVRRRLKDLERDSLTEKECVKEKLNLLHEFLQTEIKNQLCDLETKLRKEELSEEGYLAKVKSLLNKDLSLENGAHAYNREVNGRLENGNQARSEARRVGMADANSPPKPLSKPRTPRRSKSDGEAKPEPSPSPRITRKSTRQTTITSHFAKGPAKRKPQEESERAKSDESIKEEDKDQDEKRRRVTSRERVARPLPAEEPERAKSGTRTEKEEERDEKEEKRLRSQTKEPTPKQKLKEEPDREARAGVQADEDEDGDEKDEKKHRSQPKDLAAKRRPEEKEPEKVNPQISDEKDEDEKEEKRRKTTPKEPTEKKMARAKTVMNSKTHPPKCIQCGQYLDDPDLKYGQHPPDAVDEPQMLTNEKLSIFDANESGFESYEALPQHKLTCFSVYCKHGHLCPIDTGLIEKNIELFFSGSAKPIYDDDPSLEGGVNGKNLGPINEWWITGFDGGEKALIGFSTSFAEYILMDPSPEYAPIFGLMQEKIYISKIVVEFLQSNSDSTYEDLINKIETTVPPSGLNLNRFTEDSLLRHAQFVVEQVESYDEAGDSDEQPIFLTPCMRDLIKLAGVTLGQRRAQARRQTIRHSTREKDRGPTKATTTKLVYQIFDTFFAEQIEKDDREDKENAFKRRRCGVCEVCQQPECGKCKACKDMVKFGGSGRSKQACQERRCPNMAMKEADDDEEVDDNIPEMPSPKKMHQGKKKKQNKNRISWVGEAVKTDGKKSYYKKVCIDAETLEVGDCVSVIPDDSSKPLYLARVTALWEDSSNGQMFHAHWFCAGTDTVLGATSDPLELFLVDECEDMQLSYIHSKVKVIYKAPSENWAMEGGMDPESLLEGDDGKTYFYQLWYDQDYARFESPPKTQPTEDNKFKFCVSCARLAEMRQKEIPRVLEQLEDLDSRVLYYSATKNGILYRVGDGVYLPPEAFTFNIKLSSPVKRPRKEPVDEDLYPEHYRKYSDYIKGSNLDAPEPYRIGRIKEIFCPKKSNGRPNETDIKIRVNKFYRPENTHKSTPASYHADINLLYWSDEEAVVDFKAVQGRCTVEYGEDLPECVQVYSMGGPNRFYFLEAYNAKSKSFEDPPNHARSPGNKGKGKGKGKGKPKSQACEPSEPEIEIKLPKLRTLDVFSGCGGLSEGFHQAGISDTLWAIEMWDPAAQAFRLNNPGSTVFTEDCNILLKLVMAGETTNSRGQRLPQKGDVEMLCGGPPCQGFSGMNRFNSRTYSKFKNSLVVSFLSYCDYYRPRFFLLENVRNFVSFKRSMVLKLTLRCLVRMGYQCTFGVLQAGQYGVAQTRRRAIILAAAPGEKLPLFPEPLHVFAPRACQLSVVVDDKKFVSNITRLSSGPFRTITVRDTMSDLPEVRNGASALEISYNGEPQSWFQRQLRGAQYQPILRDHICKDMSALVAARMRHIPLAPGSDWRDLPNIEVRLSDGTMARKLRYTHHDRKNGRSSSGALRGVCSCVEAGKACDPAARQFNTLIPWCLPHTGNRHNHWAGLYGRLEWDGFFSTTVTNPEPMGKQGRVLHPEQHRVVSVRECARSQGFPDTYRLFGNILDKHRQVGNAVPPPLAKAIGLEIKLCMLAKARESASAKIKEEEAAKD

Turning to `N#Cc1ccc(OCc2nnc(-c3ccc(Cl)cc3)o2)cc1F`, the results for the IC50 in [1], in [2] and in assay [3] were 48.3 µM, above 50 µM and above 100 µM, respectively.
`Cc1ccc(-c2nnc(COc3ccc(C#N)c(F)c3)o2)cc1`: the IC50 in assay [1] was above 50 µM; in [2], above 50 µM; in [3], above 100 µM.
On to `Cc1ccc(-c2nnc(COc3ccc(-c4nnco4)cc3)o2)cc1`, for which the results for the IC50 in [1], in assay [2] and in assay [3] were above 50 µM, above 50 µM and above 100 µM, respectively.
`Fc1ccc(-c2nnc(COc3ccc(-c4nnco4)cc3)o2)cc1`: the IC50 in assay [1] is 35.6 µM; in assay [2], 38.2 µM; in assay [3], above 100 µM.
Turning to `COc1cc(C#N)ccc1OCc1nnc(-c2ccc(C)cc2)o1`, the IC50 in assay [1] is 27.1 µM; in [2] it was 38.4 µM; in assay [3], above 100 µM.
For `Clc1ccc(-c2nnc(COc3ccc(-c4nnco4)cc3)o2)cc1` the same measures were 45.2 µM, above 50 µM and above 100 µM.
Turning to `c1ccc(-c2nnc(COc3ccc(-c4nnco4)cc3)o2)cc1`, the IC50 is above 50 µM in [1], above 50 µM in assay [2] and above 100 µM in [3].
As to `COc1cc(C#N)ccc1OCc1nnc(-c2ccc(F)cc2)o1`, the Activity result in assay [1], in assay [2] and in assay [10] was “Dose-dependent effect” throughout. Besides, the values for the IC50 in assay [1], in [2] and in assay [3] were 10.2 µM, 10.5 µM and above 100 µM, respectively. Further, the outcome in assay [4], in assay [5], in assay [6], in assay [7], in assay [8] and in [9] was Active. Besides, the inhibition amounted to 10% in assay [11] and 33% in [12].
`COc1ccc(-c2nnc(COc3ccc(-c4nnco4)cc3)o2)cc1`: the results for the IC50 in assay [1], in assay [2] and in [3] were 31.2 µM, 36.2 µM and above 100 µM, respectively.
`Cc1ccc(NC(=O)c2ccc(CN3CCN(C)CC3)cc2)cc1Nc1nccc(-c2cccnc2)n1` [IMATINIB]: the IC50 in assay [2] is 12.8 µM; in assay [3] it was above 100 µM.
For `COc1cc(C#N)ccc1OCc1nnc(-c2ccccc2)o1`, the IC50 in assay [1] is 32.2 µM; in assay [2], 40.1 µM; in assay [3], above 100 µM.
Take `COc1cc(C#N)ccc1OCc1nnc(-c2ccc(Cl)cc2)o1`: the IC50 turned out to be 21.5 µM in assay [1], 33.9 µM in assay [2] and 89.5 µM in assay [3].
The corresponding values for `N#Cc1ccc(OCc2nnc(-c3ccc(F)cc3)o2)cc1F` are 20.4 µM, 25.1 µM and 84.2 µM.
For `COc1ccc(-c2nnc(COc3ccc(C#N)c(F)c3)o2)cc1` the same measures were 42.1 µM, 45.5 µM and above 100 µM.
Consider `COc1ccc(-c2nnc(COc3ccc(C#N)cc3OC)o2)cc1`, for which the values for the IC50 in assay [1], in assay [2] and in [3] were 11.1 µM, 13 µM and above 100 µM, respectively.
For `N#Cc1ccc(OCc2nnc(-c3ccccc3)o2)cc1F` the same measures were above 50 µM, above 50 µM and above 100 µM.
